# Results as given in ChEMBL document CHEMBL4229410, “Facile construction of fused benzimidazole-isoquinolinones that induce cell-cycle arrest and apoptosis in colorectal cancer cells” (Bioorg Med Chem, 2018).
# pKd: −log10 of the molar value. Activity calls are given as the source filed them. The rule behind the calls is not given here.
# What was measured:
# [1] = target: Inhibitor of nuclear factor kappa-B kinase subunit alpha (Homo sapiens) (UniProt O15111); test: Inhibition of full length human IKKalpha (M1 to E745 residues) expressed in mammalian expression system assessed as residual activity at 5 uM by KINOMEscan assay relative to control
# [2] = target: Receptor tyrosine-protein kinase erbB-4 (Homo sapiens, UniProt Q15303); test: Inhibition of human ERBB4 (L690 to K994 residues) expressed in bacterial expression system assessed as residual activity at 5 uM by KINOMEscan assay relative to control
# [3] = target: Tyrosine-protein kinase JAK2 (Homo sapiens, UniProt O60674); test: Inhibition of human JAK2 JH1 catalytic domain (A829 to G1132 residues) expressed in mammalian expression system assessed as residual activity at 5 uM by KINOMEscan assay relative to control
# Sequence of Tyrosine-protein kinase JAK2 (O60674 whole entry, the tested form may be a part): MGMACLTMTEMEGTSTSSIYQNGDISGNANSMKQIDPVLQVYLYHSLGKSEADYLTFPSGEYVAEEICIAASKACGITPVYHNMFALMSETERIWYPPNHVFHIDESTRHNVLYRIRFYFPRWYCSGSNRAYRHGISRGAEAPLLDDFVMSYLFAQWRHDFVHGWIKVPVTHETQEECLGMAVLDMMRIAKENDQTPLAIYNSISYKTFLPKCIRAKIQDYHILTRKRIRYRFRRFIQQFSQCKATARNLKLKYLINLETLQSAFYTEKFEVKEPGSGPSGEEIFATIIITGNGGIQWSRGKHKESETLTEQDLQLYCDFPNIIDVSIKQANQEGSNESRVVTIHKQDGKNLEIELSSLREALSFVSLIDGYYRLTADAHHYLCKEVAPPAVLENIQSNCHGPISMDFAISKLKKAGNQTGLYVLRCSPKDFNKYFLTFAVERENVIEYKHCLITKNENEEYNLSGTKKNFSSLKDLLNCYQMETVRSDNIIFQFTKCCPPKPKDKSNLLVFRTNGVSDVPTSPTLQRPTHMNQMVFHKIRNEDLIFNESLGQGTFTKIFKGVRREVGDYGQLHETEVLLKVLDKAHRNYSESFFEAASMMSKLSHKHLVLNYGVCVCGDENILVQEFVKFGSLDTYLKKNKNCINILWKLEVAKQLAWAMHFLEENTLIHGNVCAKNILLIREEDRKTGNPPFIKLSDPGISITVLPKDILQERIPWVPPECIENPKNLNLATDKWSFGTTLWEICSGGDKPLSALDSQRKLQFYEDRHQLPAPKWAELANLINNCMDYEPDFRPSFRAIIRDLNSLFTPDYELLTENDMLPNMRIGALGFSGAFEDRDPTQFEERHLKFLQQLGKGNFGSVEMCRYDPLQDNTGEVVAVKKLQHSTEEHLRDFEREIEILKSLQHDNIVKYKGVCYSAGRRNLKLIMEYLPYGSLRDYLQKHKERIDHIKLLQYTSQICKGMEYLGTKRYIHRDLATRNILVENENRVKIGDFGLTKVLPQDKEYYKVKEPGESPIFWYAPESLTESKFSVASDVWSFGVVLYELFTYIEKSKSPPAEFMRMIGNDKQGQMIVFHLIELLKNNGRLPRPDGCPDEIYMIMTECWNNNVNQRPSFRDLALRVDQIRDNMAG
# HT-29 [4] = test: Induction of apoptosis in human HT-29 cells assessed as reduction in BCL2 expression after 48 hrs by Western blot analysis; format: functional, cell-based
# How it was run: (§1)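 HT29 or SW620 cells were treated at 0, 25, 50 and 75 μM for 48 h and lysed in RIPA with protease and phosphatase inhibitors. Protein was quantified by BCA. 50 μg lysate was run on 8–15% SDS-PAGE and transferred to PVDF. Blocking was 5% BSA/TBST for 2 h; primary antibodies were applied overnight at 4 °C, then HRP secondary 1 h at room temperature.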
# HT-29 [5] = test: Induction of apoptosis in human HT-29 cells assessed as late apoptotic cells at 50 uM after 48 hrs by Annexin-V-FITC/propidium iodide staining based flow cytometry (reference value: 4.1%); format: functional
# [6] = target: Mitogen-activated protein kinase 9 (Homo sapiens, UniProt P45984); test: Inhibition of full length human JNK2 (M1 to Q382 residues) expressed in mammalian expression system assessed as residual activity at 5 uM by KINOMEscan assay relative to control
# [7] = target: MAP/microtubule affinity-regulating kinase 3 (Homo sapiens, UniProt P27448); test: Binding affinity to full length human MARK3 (M1 to L729 residues) expressed in bacterial expression system by KINOMEscan assay
# [8] = target: NUAK family SNF1-like kinase 2 (Homo sapiens, UniProt Q9H093); test: Binding affinity to human SNARK (P22 to A333 residues) expressed in mammalian expression system by KINOMEscan assay
# HT-29 [9] = test: Inhibition of colony formation in human HT-29 cells assessed as reduction in colony size at 25 to 75 uM treated for 48 hrs followed by compound washout and measured after 14 hrs by crystal violet staining based assay; format: functional, cell-based
# [10] = target: Testis-specific serine/threonine-protein kinase 1 (Homo sapiens, UniProt Q9BXA7); test: Binding affinity to full length human TSSK1B (M1 to Q367 residues) expressed in bacterial expression system by KINOMEscan assay
# Sequence of Testis-specific serine/threonine-protein kinase 1 (Q9BXA7 whole entry, the tested form may be a part): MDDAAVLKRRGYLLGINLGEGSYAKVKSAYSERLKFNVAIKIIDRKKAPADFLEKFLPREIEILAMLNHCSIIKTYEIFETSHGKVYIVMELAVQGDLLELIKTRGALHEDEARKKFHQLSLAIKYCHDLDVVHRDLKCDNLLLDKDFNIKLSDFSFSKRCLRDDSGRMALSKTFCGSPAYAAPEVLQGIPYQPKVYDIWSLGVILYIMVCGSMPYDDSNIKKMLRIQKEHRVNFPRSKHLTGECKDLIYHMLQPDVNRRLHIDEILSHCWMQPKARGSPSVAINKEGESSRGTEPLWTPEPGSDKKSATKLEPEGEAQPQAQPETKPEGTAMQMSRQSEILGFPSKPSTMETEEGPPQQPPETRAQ
# SW-620 [11] = test: Induction of apoptosis in human SW620 cells assessed as late apoptotic cells at 25 uM after 48 hrs by Annexin-V-FITC/propidium iodide staining based flow cytometry (reference value: 1.2%); format: functional
# [12] = target: Mast/stem cell growth factor receptor Kit (Homo sapiens, UniProt P10721, T670I/V559D); test: Binding affinity to human KIT (I571 to D952 residues) V559D/T670I double mutant expressed in bacterial expression system by KINOMEscan assay
# [13] = target: Mitogen-activated protein kinase 3 (Homo sapiens, UniProt P27361); test: Binding affinity to full length human ERK1 (M1 to P379 residues) expressed in bacterial expression system by KINOMEscan assay
# HT-29 [14] = test: Down regulation of cyclin-B1 expression in human HT-29 cells after 48 hrs by Western blot analysis; format: functional, cell-based; how it was run: as §1
# [15] = tested on: Tyrosine-protein kinase ABL1 (Homo sapiens), P00519 [T315I]; test: Inhibition of human phosphorylated ABL1 T315I mutant (S229 to K512 residues) expressed in mammalian expression system assessed as residual activity at 5 uM by KINOMEscan assay relative to control
# SW-620 [16] = test: Inhibition of colony formation in human SW620 cells assessed as reduction in number of colonies at 25 to 75 uM treated for 48 hrs followed by compound washout and measured after 14 hrs by crystal violet staining based assay; format: functional, cell-based
# [17] = target: Phosphatidylinositol 4,5-bisphosphate 3-kinase catalytic subunit gamma isoform (Homo sapiens, UniProt P48736); test: Inhibition of human PIK3CG (S144 to A1102 residues) expressed in mammalian expression system assessed as residual activity at 5 uM by KINOMEscan assay relative to control
# Homo sapiens [18] = species: Homo sapiens; test: Inhibition of PI3K in human SW620 cells assessed as reduction in AKT phosphorylation at T308 residue up to 75 uM after 48 hrs by Western blot analysis; format: cell-based
# [19] = target: T1, Cyclin-dependent kinase 9 (Homo sapiens, UniProt P50750); test: Inhibition of full length human CDK9 (M1 to F372 residues) expressed in bacterial expression system assessed as residual activity at 5 uM by KINOMEscan assay relative to control
# T1 sequence (P50750 whole entry, the tested form may be a part): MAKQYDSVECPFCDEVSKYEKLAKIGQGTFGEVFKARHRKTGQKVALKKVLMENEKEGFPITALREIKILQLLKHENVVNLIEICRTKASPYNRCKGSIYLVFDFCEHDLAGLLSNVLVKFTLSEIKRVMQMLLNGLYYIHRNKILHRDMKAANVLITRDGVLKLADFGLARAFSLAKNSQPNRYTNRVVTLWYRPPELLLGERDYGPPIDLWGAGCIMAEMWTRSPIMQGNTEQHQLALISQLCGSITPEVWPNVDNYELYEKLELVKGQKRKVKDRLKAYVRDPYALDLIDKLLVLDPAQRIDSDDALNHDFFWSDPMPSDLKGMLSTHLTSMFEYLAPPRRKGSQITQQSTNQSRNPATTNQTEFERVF
# [20] = target: Serine/threonine-protein kinase ULK2 (Homo sapiens) (UniProt Q8IYT8); test: Inhibition of human ULK2 (M1 to S301 residues) expressed in mammalian expression system assessed as residual activity at 5 uM by KINOMEscan assay relative to control
# Sequence of Serine/threonine-protein kinase ULK2 (Homo sapiens) (Q8IYT8 whole entry, the tested form may be a part): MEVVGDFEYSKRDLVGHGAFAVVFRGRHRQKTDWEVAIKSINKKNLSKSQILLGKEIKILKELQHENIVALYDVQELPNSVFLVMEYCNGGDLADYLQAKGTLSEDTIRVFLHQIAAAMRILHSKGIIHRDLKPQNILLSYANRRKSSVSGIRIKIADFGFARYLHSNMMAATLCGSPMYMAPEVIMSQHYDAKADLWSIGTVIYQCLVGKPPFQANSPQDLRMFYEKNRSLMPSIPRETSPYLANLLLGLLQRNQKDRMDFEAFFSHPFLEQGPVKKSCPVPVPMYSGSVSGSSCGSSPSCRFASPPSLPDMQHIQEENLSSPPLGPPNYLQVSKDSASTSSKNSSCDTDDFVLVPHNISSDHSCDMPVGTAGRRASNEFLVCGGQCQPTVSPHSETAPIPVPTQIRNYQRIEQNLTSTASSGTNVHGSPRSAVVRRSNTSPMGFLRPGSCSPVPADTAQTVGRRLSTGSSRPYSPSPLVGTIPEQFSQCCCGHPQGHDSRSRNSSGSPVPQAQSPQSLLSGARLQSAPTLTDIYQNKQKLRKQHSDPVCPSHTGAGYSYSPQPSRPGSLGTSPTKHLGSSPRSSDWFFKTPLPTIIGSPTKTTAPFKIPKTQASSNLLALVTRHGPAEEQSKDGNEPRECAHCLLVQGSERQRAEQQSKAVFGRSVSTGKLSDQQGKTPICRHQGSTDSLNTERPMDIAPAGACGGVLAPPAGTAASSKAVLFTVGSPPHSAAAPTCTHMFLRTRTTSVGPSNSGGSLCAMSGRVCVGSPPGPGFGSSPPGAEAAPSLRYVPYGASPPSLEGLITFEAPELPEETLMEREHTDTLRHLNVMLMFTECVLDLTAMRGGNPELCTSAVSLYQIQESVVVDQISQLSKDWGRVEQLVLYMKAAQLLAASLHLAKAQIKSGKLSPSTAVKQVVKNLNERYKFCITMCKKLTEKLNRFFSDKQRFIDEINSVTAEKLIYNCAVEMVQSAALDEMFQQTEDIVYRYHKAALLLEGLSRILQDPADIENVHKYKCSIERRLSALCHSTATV
# SW-620 [21] = test: Induction of apoptosis in human SW620 cells assessed as necrotic cells at 75 uM after 48 hrs by Annexin-V-FITC/propidium iodide staining based flow cytometry (reference value: 0.9%); format: functional
# [22] = target: T1, Cyclin-dependent kinase 9; test: Binding affinity to full length human CDK9 (M1 to F372 residues) expressed in bacterial expression system by KINOMEscan assay
# [23] = target: Serine/threonine-protein kinase Chk1 (Homo sapiens, UniProt O14757); test: Binding affinity to human CHEK1 (M1 to G289 residues) expressed in bacterial expression system by KINOMEscan assay
# Sequence of Serine/threonine-protein kinase Chk1 (O14757 whole entry, the tested form may be a part): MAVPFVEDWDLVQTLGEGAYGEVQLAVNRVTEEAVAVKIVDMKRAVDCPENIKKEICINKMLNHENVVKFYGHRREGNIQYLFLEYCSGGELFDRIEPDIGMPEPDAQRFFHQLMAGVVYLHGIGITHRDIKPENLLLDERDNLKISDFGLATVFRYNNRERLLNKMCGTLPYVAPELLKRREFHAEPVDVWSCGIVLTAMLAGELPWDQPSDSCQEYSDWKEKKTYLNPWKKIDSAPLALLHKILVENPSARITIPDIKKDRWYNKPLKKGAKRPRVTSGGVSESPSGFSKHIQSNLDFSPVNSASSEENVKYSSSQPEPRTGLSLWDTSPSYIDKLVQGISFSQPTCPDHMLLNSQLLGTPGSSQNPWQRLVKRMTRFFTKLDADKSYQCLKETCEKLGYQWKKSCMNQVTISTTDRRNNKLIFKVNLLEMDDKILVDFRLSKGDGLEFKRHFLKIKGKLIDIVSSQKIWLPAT
# HT-29 [24] = test: Growth inhibition of human HT-29 cells by MTT assay; format: functional
# How it was run: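 MTT viability assay: 3×10³ cells/well were pre-incubated for 24 h, then exposed to 0, 12.5, 25, 50, 100 or 200 μM for 12, 24, 48 or 72 h. MTT was added at 0.5 mg/mL final for 4 h, formazan dissolved in DMSO, and absorbance read at 570 nm. GI₅₀ was taken from growth-inhibition curves; mean ± SD of three independent experiments, each in sextuplicate.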
# [25] = target: Mitogen-activated protein kinase kinase kinase 4 (Homo sapiens, UniProt Q9Y6R4); test: Inhibition of human MAP3K4 (G1319 to E1608 residues) expressed in bacterial expression system assessed as residual activity at 5 uM by KINOMEscan assay relative to control
# Sequence of Mitogen-activated protein kinase kinase kinase 4 (Q9Y6R4 whole entry, the tested form may be a part): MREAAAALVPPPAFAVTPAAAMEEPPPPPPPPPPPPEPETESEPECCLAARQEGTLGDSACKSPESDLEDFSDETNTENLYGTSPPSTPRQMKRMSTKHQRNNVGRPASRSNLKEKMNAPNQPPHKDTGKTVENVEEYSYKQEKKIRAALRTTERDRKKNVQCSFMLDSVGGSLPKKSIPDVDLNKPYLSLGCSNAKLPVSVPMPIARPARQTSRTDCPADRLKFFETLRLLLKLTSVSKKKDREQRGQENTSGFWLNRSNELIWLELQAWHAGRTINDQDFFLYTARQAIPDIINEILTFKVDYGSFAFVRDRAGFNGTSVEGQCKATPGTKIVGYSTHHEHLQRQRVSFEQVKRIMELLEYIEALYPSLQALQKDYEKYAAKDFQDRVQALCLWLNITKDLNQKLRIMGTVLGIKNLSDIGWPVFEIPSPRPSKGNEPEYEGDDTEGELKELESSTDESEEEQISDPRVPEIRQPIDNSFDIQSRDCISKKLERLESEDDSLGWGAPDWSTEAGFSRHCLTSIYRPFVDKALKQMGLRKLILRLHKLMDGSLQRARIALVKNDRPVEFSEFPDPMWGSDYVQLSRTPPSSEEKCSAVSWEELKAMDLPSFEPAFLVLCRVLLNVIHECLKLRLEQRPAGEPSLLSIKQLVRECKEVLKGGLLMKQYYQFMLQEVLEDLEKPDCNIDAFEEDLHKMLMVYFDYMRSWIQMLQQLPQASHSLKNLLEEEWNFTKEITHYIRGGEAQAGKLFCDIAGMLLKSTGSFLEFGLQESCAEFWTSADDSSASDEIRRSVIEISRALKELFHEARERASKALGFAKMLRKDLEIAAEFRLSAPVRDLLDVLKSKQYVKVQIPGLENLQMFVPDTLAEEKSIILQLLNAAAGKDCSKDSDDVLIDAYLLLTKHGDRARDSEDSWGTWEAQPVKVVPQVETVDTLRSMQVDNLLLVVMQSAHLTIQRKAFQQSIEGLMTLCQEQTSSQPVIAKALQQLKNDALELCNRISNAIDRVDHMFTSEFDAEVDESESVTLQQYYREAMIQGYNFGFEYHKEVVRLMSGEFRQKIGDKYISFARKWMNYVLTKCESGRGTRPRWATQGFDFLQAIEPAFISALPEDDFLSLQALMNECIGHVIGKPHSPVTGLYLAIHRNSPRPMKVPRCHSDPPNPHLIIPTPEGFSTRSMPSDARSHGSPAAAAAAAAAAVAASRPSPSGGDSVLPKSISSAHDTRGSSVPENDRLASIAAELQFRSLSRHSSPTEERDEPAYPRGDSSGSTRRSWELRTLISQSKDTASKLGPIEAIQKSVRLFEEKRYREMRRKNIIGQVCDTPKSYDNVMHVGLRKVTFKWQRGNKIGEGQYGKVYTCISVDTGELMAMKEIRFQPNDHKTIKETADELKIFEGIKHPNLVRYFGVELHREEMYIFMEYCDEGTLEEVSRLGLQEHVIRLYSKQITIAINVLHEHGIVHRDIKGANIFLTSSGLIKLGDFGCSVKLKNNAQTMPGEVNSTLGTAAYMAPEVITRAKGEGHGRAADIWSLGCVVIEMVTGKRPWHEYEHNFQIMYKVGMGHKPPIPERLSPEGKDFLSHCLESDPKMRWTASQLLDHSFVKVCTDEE
# SW-620 [26] = test: Cell cycle arrest in human SW620 cells assessed as accumulation at G2-phase at 75 uM after 48 hrs by propidium iodide staining based flow cytometry (reference value: 14.08%); format: functional
# Homo sapiens [27] = species: Homo sapiens; test: Inhibition of PI3K/AKT signaling pathway in human SW620 cells assessed as reduction in mTOR phosphorylation up to 75 uM after 48 hrs by Western blot analysis; format: cell-based
compound,measurement,setting,value
CC(C)CN(C(=O)c1cccnc1)c1c2ccccc2c(=O)n2c1[nH]c1ccccc12,Activity,[1],100%
same,Activity,[2],98%
same,Activity,[3],88%
same,Activity,HT-29 [4],Dose-dependent effect
same,Activity,HT-29 [5],13.7%
same,Activity,[6],96%
same,pKd,[7],≤ 5.30
same,pKd,[8],≤ 5.30
same,inhibition,HT-29 [9],Active
same,pKd,[10],≤ 5.30
same,Activity,SW-620 [11],4.1%
same,pKd,[12],≤ 5.30
same,pKd,[13],≤ 5.30
same,Activity,HT-29 [14],Dose-dependent effect
same,Activity,[15],90%
same,inhibition,SW-620 [16],Active
same,Activity,[17],100%
same,inhibition,Homo sapiens [18],Active
same,Activity,[19],87%
same,Activity,[20],87%
same,Activity,SW-620 [21],3.5%
same,pKd,[22],≤ 5.30
same,pKd,[23],≤ 5.30
same,GI50,HT-29 [24],24.1 µM
same,Activity,[25],91%
same,Activity,SW-620 [26],29.26%
same,inhibition,Homo sapiens [27],Active
